Data reported in ChEMBL document CHEMBL4813921, “Optimization of WZ4003 as NUAK inhibitors against human colorectal cancer” (Eur J Med Chem, 2021).
Activity calls are given as the source filed them. The calls are words filed in the database; no cut-off is given here.

Columns and labels:
SW480 [1] = experiment: Induction of ROS generation in human SW480 cells at 10 uM measured after 48 hrs by DCFH-DA staining based flow cytometry method; type: functional, cell-based
Method in brief: (§1)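 Cells treated at 10 μM for 48 h, ROS measured by flow cytometry. Fluorescence intensity expressed relative to vehicle-treated controls; mean ± SEM from 3 independent experiments.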

SW480 [2] = experiment: Induction of apoptosis in human SW480 cells assessed as late apoptotic cells at 10 uM measured after 48 hrs by Annexin V-FITC/PI staining based flow cytometry method (reference value: 2.8%); type: functional
[3] = Toxicity against BALB/c-nu/nu mouse xenografted with human SW480 cells assessed as morphological changes in spleen at 10 to 20 mg/kg, ip administered every 2 days for 18 days by H and E staining based analysis; type: organism-based; details: in vivo, 432 h, dose 10-20 mg/kg, time 18 day
Method in brief: (§2)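 After 18 days of ip dosing every two days in SW480-xenografted nude mice, heart, liver, spleen, lung and kidney harvested, sectioned, HE-stained, examined at ×400.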

U2OS [4] = experiment: Induction of apoptosis in human U2OS cells assessed as necrotic cells at 10 uM measured after 48 hrs by Annexin V-FITC/PI staining based flow cytometry method (reference value: 0.4%); type: functional
U2OS [5] = experiment: Inhibition of colony formation in human U2OS cells measured after 14 days by crystal violet staining based microcopic analysis; type: functional, cell-based; details: dose 0.5-2 µM, time 14.0 day
Method in brief: (§3)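 Clonogenic assay with 14-day exposure to a range of compound concentrations; colonies stained with crystal violet and imaged by microscopy; compared with untreated cells.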

[6] = Toxicity against BALB/c-nu/nu mouse xenografted with human SW480 cells assessed as body weight at 10 to 20 mg/kg, ip administered every 2 days for 18 days; type: organism-based; details: in vivo, 432 h, dose 10-20 mg/kg, time 18 day
Method in brief: (§4)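 SW480 xenografts in nude mice, randomized at 100 mm3 tumour volume into four groups of six. Dosed ip at 10 or 20 mg/kg every two days for 18 days, with vehicle group. Tumour volume and body weight recorded every two days; tumours weighed at end; means ± SD (n = 6).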

SW480 [7] = experiment: Inhibition of colony formation in human SW480 cells measured after 14 days by crystal violet staining based microcopic analysis; type: functional, cell-based; details: dose 0.5-2 µM, time 14.0 day; method in brief: as §3
SW480 [8] = experiment: Antitumour activity against human SW480 cells xenografted in Balb/c-nu/nu mouse assessed as reduction in Ki67 expression in tumor at 10 mg/kg, ip administered every 2 days for 18 days by immunohistochemical assay; type: functional, organism-based; details: time 18.0 day
Method in brief: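 SW480 xenografts in nude mice (n = 6 per group) treated ip every two days for 18 days. Excised tumours sectioned for HE and Ki67 staining, examined at ×400.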

U2OS [9] = experiment: Induction of apoptosis in human U2OS cells assessed as late apoptotic cells at 10 uM measured after 48 hrs by Annexin V-FITC/PI staining based flow cytometry method (reference value: 1.3%); type: functional
U2OS [10] = experiment: Induction of cell cycle arrest in human U2OS cells assessed as reduction in accumulation at G1 phase at 10 uM measured after 48 hrs by PI/RNaseA staining based flow cytometry assay; type: functional
HCT-116 [11] = experiment: Induction of cell cycle arrest in human HCT-116 cells assessed as reduction in accumulation at S phase at 10 uM measured after 48 hrs by PI/RNaseA staining based flow cytometry assay; type: functional
U2OS [12] = experiment: Antiproliferative activity against human U2OS cells assessed as reduction in cell viability at 10 uM measured after 1 to 5 days by MTT assay; type: functional; details: time 1-5 day
Method in brief: (§5)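 MTT viability read daily over 1–5 days of exposure to 10 μM compound; mean ± SD, n = 3.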

SW480 [13] = experiment: Antitumour activity against human SW480 cells xenografted in Balb/c-nu/nu mouse assessed as inhibition of tumour volume at 10 to 20 mg/kg, ip administered every 2 days for 18 days; type: functional, organism-based; details: dose 10-20 mg/kg, time 18.0 day; method in brief: as §4
SW480 [14] = experiment: Induction of apoptosis in human SW480 cells assessed as early apoptotic cells at 10 uM measured after 48 hrs by Annexin V-FITC/PI staining based flow cytometry method (reference value: 2.6%); type: functional
HCT-116 [15] = experiment: Antiproliferative activity against human HCT-116 cells assessed as reduction in cell viability at 10 uM measured after 1 to 5 days by MTT assay relative to control; type: functional, cell-based; details: time 1-5 day; method in brief: as §5
[16] = Toxicity against BALB/c-nu/nu mouse xenografted with human SW480 cells assessed as morphological changes in heart at 10 to 20 mg/kg, ip administered every 2 days for 18 days by H and E staining based analysis; type: organism-based; details: in vivo, 432 h, dose 10-20 mg/kg, time 18 day; method in brief: as §2
SW480 [17] = experiment: Antiproliferative activity against human SW480 cells at 2.5 to 10 uM measured after 48 hrs by EdU staining based assay; type: functional, cell-based; details: dose 2.5-10 µM
Method in brief: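 Cells exposed to a range of compound concentrations for 48 h, then EdU click-chemistry staining with DAPI counterstain. Confocal high-content imaging; DAPI-positive nuclei counted as total and EdU-positive as proliferating.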

HCT-116 [18] = experiment: Induction of cell cycle arrest in human HCT-116 cells assessed as increase in accumulation at G2/M phase at 10 uM measured after 48 hrs by PI/RNaseA staining based flow cytometry assay; type: functional
U2OS [19] = experiment: Induction of cell cycle arrest in human U2OS cells assessed as increase in accumulation at G2/M phase at 10 uM measured after 48 hrs by PI/RNaseA staining based flow cytometry assay; type: functional
U2OS [20] = experiment: Induction of apoptosis in human U2OS cells assessed as early apoptotic cells at 10 uM measured after 48 hrs by Annexin V-FITC/PI staining based flow cytometry method (reference value: 2.8%); type: functional
HCT-116 [21] = experiment: Induction of apoptosis in human HCT-116 cells assessed as early apoptotic cells at 10 uM measured after 48 hrs by Annexin V-FITC/PI staining based flow cytometry method (reference value: 0.8%); type: functional
[22] = Toxicity against BALB/c-nu/nu mouse xenografted with human SW480 cells assessed as morphological changes in lung at 10 to 20 mg/kg, ip administered every 2 days for 18 days by H and E staining based analysis; type: organism-based; details: in vivo, 432 h, dose 10-20 mg/kg, time 18 day; method in brief: as §2
SW480 [23] = experiment: Induction of apoptosis in human SW480 cells assessed as necrotic cells at 10 uM measured after 48 hrs by Annexin V-FITC/PI staining based flow cytometry method (reference value: 1.4%); type: functional
SW480 [24] = experiment: Induction of apoptosis in human SW480 cells assessed as viable cells at 10 uM measured after 48 hrs by Annexin V-FITC/PI staining based flow cytometry method (reference value: 93.2%); type: functional; details: read-out: Activity
HCT-116 [25] = experiment: Induction of apoptosis in human HCT-116 cells assessed as necrotic cells at 10 uM measured after 48 hrs by Annexin V-FITC/PI staining based flow cytometry method (reference value: 2.2%); type: functional
HCT-116 [26] = experiment: Induction of ROS generation in human HCT-116 cells at 10 uM measured after 48 hrs by DCFH-DA staining based flow cytometry method; type: functional, cell-based; method in brief: as §1
SW480 [27] = experiment: Antitumour activity against human SW480 cells xenografted in Balb/c-nu/nu mouse assessed as reduction in tumor weight at 10 to 20 mg/kg, ip administered every 2 days for 18 days; type: functional, organism-based; details: dose 10-20 mg/kg, time 18.0 day; method in brief: as §4
SW480 [28] = experiment: Induction of cell cycle arrest in human SW480 cells assessed as increase in accumulation at G2/M phase at 10 uM measured after 48 hrs by PI/RNaseaA staining based flow cytometry assay; type: functional

CCC(=O)Nc1cccc(Oc2nc(Nc3ccc(N4CCN(C)CC4)cc3)ncc2Cl)c1
Activity (SW480 [1]): Active | Activity (SW480 [2]): 10.8% | Activity [3]: Non-Toxic | Activity (U2OS [4]): 0.6% | inhibition (U2OS [5]): Dose-Dependent Effect | Activity [6]: Non-Toxic | inhibition (SW480 [7]): Dose-Dependent Effect | Activity (SW480 [8]): Active | Activity (U2OS [9]): 4.8% | Activity (U2OS [10]): Active | Activity (HCT-116 [11]): Active | inhibition at 10 µM (U2OS [12]): 67.2% | Activity (SW480 [13]): Active | Activity (SW480 [14]): 16.2% | Activity (HCT-116 [15]): Active | Activity [16]: Non-Toxic | Activity (SW480 [17]): Active | Activity (HCT-116 [18]): Active | Activity (U2OS [19]): Active | Activity (U2OS [20]): 12.9% | Activity (HCT-116 [21]): 3.9% | Activity [22]: Non-Toxic | Activity (SW480 [23]): 3.3% | viability at 10 µM (SW480 [24]): 69.8% | Activity (HCT-116 [25]): 4.1% | Activity (HCT-116 [26]): Active | Activity (SW480 [27]): Active | Activity (SW480 [28]): Active
